Assays:
[1] = target: T1, Betaine--homocysteine S-methyltransferase 1 (Homo sapiens, UniProt Q93088); experiment: Inhibition of human recombinant BHMT expressed in Escherichia coli using 2 mM betaine and 1 mM DL-homocysteine as substrate
T1 sequence (Q93088 whole entry): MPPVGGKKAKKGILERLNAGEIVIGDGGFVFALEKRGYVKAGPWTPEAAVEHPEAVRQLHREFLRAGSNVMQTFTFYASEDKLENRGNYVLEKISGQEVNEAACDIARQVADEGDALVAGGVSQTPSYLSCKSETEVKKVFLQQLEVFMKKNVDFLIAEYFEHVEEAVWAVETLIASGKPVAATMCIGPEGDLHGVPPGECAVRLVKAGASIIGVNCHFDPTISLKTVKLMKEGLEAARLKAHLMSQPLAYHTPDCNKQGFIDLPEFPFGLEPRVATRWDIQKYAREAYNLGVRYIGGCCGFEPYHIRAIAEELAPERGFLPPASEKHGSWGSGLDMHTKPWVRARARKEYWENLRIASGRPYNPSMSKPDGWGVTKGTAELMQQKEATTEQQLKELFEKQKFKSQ
Procedure, shortened: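 Same radiometric Dowex assay as for percent inhibition (0.2 μM enzyme, pH 7.5 K-phosphate, 37 °C, 30 min), but with 1 mM DL-homocysteine and 2 mM 14C-betaine. Ten inhibitor concentrations in duplicate per curve, IC50 by nonlinear regression. Three independent experiments, mean ± SEM.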

[2] = target: T1, Betaine--homocysteine S-methyltransferase 1; experiment: Binding affinity to human recombinant BHMT expressed in Escherichia coli by isothermal titration calorimetry
Procedure, shortened: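 ITC at 25 °C in 50 mM HEPES/NaOH, ACES/NaOH or Tris/HCl, pH 7.5, with 5 mM β-mercaptoethanol, no substrates present. 9 μL aliquots of 50 μM ligand injected into 5.1 μM protein (monomer, quantified by amino acid analysis after dialysis) until saturation. Heats corrected for dilution using buffer-only injections and fitted to the integrated heats.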

[3] = target: T2, Betaine--homocysteine S-methyltransferase 1 (Homo sapiens) (UniProt Q93088); experiment: Inhibition of human recombinant BHMT expressed in Escherichia coli at 20 uM using 0.25 mM betaine and 0.1 mM DL-homocysteine as substrate
T2 sequence (whole entry): T1 sequence (Q93088 whole entry)
Procedure, shortened: (§1)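 Radiometric assay with 0.2 μM enzyme, preincubated with inhibitor, then 100 μM DL-homocysteine (fresh from thiolactone) and 250 μM [methyl-14C]betaine. Run in 50 mM K-phosphate pH 7.5 with 10 mM β-mercaptoethanol, 37 °C, 30 min; stopped on ice. […] Enzyme-free blanks subtracted; triplicates; activity expressed relative to no-inhibitor control.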

[4] = target: T2, Betaine--homocysteine S-methyltransferase 1 (Homo sapiens); experiment: Inhibition of human recombinant BHMT expressed in Escherichia coli at 1 uM using 0.25 mM betaine and 0.1 mM DL-homocysteine as substrate; procedure, shortened: as §1

| Structure (SMILES) | IC50 [1] [nM] | Kd [2] [nM] | inhibition [3] [%] | inhibition [4] [%] |
| --- | --- | --- | --- | --- |
| CC(C)(CCSCC[C@@H](N)C(=O)O)CC(=O)O | 701 | – | – | – |
| CC(C)(CCSCC[C@H](N)C(=O)O)CC(=O)O | 64 | 51 | – | – |
| C[C@@H](NCCSCCC(N)C(=O)O)C(=O)O (mixture of isomers) | – | – | 15.5 | – |
| C[C@H](NCCSCCC(N)C(=O)O)C(=O)O (mixture of isomers) | – | – | 19.8 | – |
| CC(C)(CCSCCC(N)C(=O)O)CC(=O)O (racemic) | 84 | – | 100 | 98.1 |
| NC(CC[Se]CCCCC(=O)O)C(=O)O (racemic) | 649 | – | 100 | 94.3 |
| NC(CCSCSCCC(=O)O)C(=O)O (racemic) | 3260 | – | 97.6 | 26.3 |
| C[C@@H](CCSCC[C@@H](N)C(=O)O)CC(=O)O (racemic) | 139 | – | 100 | 97.8 |
| CN(CCSCCC(N)C(=O)O)CC(=O)O (racemic) | 2500 | – | 98.5 | 58.9 |
| CN(CCCSCCC(N)C(=O)O)CC(=O)O (racemic) | – | – | 79 | 22.4 |
| C[N+](C)(CCCSCCC(N)C(=O)O)CC(=O)[O-] (racemic) | – | – | 3.3 | 0 |
| C[N+](C)(CCSCCC(N)C(=O)O)CC(=O)[O-] (racemic) | – | – | 23.8 | 5.1 |
| C[N+](C)(CSCCC(N)C(=O)O)CC(=O)[O-] (racemic) | – | – | 0 | 0 |
| NC(CCCCCCCC(=O)O)C(=O)O (racemic) | – | – | 2.11 | – |
| NC(CCCSCCCC(=O)O)C(=O)O (racemic) | – | – | 5.4 | – |
| NC(CCOCCCCC(=O)O)C(=O)O (racemic) | – | – | 9.8 | – |
| NC(CCSCCNCC(=O)O)C(=O)O (racemic) | – | – | 37.1 | – |
| NC(CCSCCNCCC(=O)O)C(=O)O (racemic) | – | – | 0 | – |
| NC(CCSSCCCC(=O)O)C(=O)O (racemic) | – | – | 19.1 | – |

— ChEMBL document CHEMBL1137014, “Structure-activity study of new inhibitors of human betaine-homocysteine S-methyltransferase” (J Med Chem, 2009)
